Test [1] has as its target T1, Human immunodeficiency virus type 1 protease (Human immunodeficiency virus 1, UniProt Q72874). Description: Inhibitory activity against recombinant HIV-1 Protease.
Test [2] relates to H9. The test can be described thus: In vitro inhibitory cytopathic effect against HIV-1 in H9 cells. The note with it: Homo sapiens, H9, read-out: TC50. In kind it is functional.
Test [3] has as its system MT4. Description: In vitro inhibitory cytopathic effect against HIV-1 in MT-4 cells. In kind it is functional. Conditions: Homo sapiens, MT4, read-out: TC50. A digest of the protocol:
(§1)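 MT4 cells (1 × 10⁴) were infected with 10 TCID₅₀ HIV-1 3B for 2 h, washed, and grown at 37 °C in inhibitor-containing medium. Viral cytopathic effect and compound toxicity were both scored on day 5 by MTT uptake. IC₅₀ and TC₅₀ came from this read-out.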
In general terms: Cytopathic effects are the visible damage that an infection or toxin causes in cultured cells.

Test [4] addresses T1, Human immunodeficiency virus type 1 protease. The test can be described thus: Inhibitory activity against recombinant HIV-1 protease.
Test [5] concerns H9. The test can be described thus: In vitro inhibitory activity against HIV-1 in H9 cells. In kind it is functional, cell-based. The note with it: Homo sapiens. A digest of the protocol:
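H9 cells (2 × 10⁴) were infected with 100 TCID₅₀ HIV-1 3B for 2 h, washed, then cultured at 37 °C with inhibitor. Viral replication was read as p24 antigen by ELISA on days 7 and 10, and IC₅₀ was taken from the dose-response. Viability of uninfected cultures was checked by trypan blue exclusion.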

For test [6], the system named is MT4. Description: In vitro inhibitory activity against HIV-1 in MT-4 cells. The class given is functional, cell-based. Conditions: Homo sapiens. In short, it runs like this:
as §1

In general, IC50 refers to the concentration that inhibits the measured activity by half. As for `CC(=O)N[C@H](C(=O)N[C@H](C(=O)N[C@@H](Cc1ccccc1)C(O)[C@H](Cc1ccccc1)NC(=O)[C@H](NC(=O)[C@H](NC(C)=O)C(C)C)C(C)C)C(C)C)C(C)C` (some centres undefined), the IC50 in test [1] was found to be 0.01 µM.

For `CC(C)[C@H](NC(=O)OCc1ccccc1)C(=O)N[C@@H](Cc1ccccc1)[C@@H](O)[C@@H](O)[C@H](Cc1ccccc1)NC(=O)[C@H](NC(=O)OCc1ccccc1)C(C)C`, the CC50 was 60 µM in the test on H9 [2] and above 100 µM with MT4 [3]. For the same compound, the values for the IC50 (in test [4]; in the test with H9 [5]; with MT4 [6]) were 0.00022 µM, 0.02 µM and 0.016 µM, respectively.

Regarding `CC(C)(C)OC(=O)N[C@@H](Cc1ccccc1)[C@H](O)[C@@H](O)[C@H](Cc1ccccc1)NC(=O)OC(C)(C)C`, the concentration for half-maximal inhibition (IC50) in test [1] turned out to be 0.28 µM.

For the compound `CC(=O)N[C@@H](Cc1ccccc1)C(O)[C@H](Cc1ccccc1)NC(C)=O`, the IC50 in test [1] was above 10 µM.

Regarding `CC(=O)N[C@H](C(=O)N[C@@H](Cc1ccccc1)C(O)[C@H](Cc1ccccc1)NC(=O)[C@@H](NC(C)=O)C(C)C)C(C)C`, the IC50 in test [1] was 0.012 µM.

As for `CC(C)(C)OC(=O)N[C@@H](Cc1ccccc1)[C@H](O)[C@H](O)[C@H](Cc1ccccc1)NC(=O)OC(C)(C)C`, in test [1], the IC50 was 0.012 µM.

On to `CC(C)C[C@H](NC(=O)OCc1ccccc1)C(=O)N[C@@H](Cc1ccccc1)C(O)[C@H](Cc1ccccc1)NC(=O)[C@@H](CC(C)C)NC(=O)OCc1ccccc1` (some centres undefined), for which the IC50 in test [1] was above 0.1 µM.

For the compound `CC(C)[C@H](NC(=O)OCc1ccccc1)C(=O)N[C@@H](Cc1ccccc1)[C@@H](O)[C@H](Cc1ccccc1)NC(=O)[C@H](NC(=O)OCc1ccccc1)C(C)C`, the IC50 in test [1] is 0.003 µM.

`CC[C@H](C)[C@H](NC(=O)OCc1ccccc1)C(=O)N[C@@H](Cc1ccccc1)C(O)[C@H](Cc1ccccc1)NC(=O)[C@H](NC(=O)OCc1ccccc1)[C@@H](C)CC` (some centres undefined): in test [1], the IC50 was determined as 0.0049 µM.

As to `CC(C)(C)OC(=O)N[C@@H](Cc1ccccc1)[C@@H](O)[C@H](O)[C@H](Cc1ccccc1)NC(=O)OC(C)(C)C`, in test [1], the IC50 was found to be 0.04 µM.

In the case of `CC(C)[C@H](NC(=O)OCc1ccccc1)C(=O)N[C@@H](Cc1ccccc1)[C@@H](O)[C@H](O)[C@H](Cc1ccccc1)NC(=O)[C@H](NC(=O)OCc1ccccc1)C(C)C`, the CC50 in the test on H9 [2] is 10 µM; with MT4 [3] it was above 100 µM. The IC50 was found to be 0.00022 µM in test [1], 0.02 µM in the test on H9 [5] and 0.08 µM in the test on MT4 [6].

`CC(C)[C@H](NC(=O)OCc1ccccc1)C(=O)N[C@@H](Cc1ccccc1)[C@H](O)[C@@H](O)[C@H](Cc1ccccc1)NC(=O)[C@H](NC(=O)OCc1ccccc1)C(C)C`: the CC50 in the test on H9 [2] and with MT4 [3] was above 100 µM each time. Further, the IC50 worked out at 0.00038 µM in test [4], 0.06 µM in the test with H9 [5] and 0.15 µM in the test with MT4 [6].

The values above are taken from ChEMBL document CHEMBL1125068, “Structure-based, C2 symmetric inhibitors of HIV protease” (J Med Chem, 1990).
